# Experimental data: ChEMBL document CHEMBL2069168, “Synthesis and biological evaluation of truncated α-galactosylceramide derivatives focusing on cytokine induction profile” (2012)
# The source made the active and inactive calls. The rule behind the calls is not given here.
# Assays:
# Mus musculus [1] = organism: Mus musculus; test: Immunostimulatory activity in C57BL/6 mouse splenocytes at 100 ng/ml after 72 hr assessed as IFN-gamma secretion
# Mus musculus [2] = organism: Mus musculus; test: Immunostimulatory activity in C57BL/6 mouse splenocytes at 100 ng/ml after 72 hrs assessed as IL-4 secretion
# Splenocyte [3] = test: Immunostimulatory activity in C57BL/6 mouse splenocytes assessed as IL-4 release at 100 ng/ml after 72 hrs by ELISA relative to OCH; format: functional
# Outline: (§1)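 Splenocytes from female C57BL/6 mice (6–8 weeks) in RPMI1640 with 10% FBS, 5×10^-5 M 2-mercaptoethanol, 1 mM pyruvate, 25 mM HEPES; 5×10^5 cells/well stimulated with glycolipid at 100 ng/ml, 72 h, 37 °C. Supernatant IL-4 and IFN-γ by ELISA; values expressed relative to OCH reference included in every run, mean of at least three experiments.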
# Splenocyte [4] = test: Immunostimulatory activity in C57BL/6 mouse splenocytes assessed as IFN-gamma release at 100 ng/ml after 72 hrs by ELISA relative to OCH; format: functional
# Outline: as §1
# Dendritic cell = test: Immunostimulatory activity in C57BL/6 mouse dendritic cells assessed as IL-12 secretion at 100 ng/ml by ELISA relative to OCH; format: functional, cell-based
# Mus musculus [5] = organism: Mus musculus; test: Immunostimulatory activity in C57BL/6 mouse natural killer cells assessed as IFN-gamma secretion at 100 ng/ml by ELISA relative to OCH; format: functional
# Mus musculus [6] = test: Immunosuppressive activity iv in C57BL/6 mouse assessed as inhibition of OCH-induced IL-4 secretion at 0.1 ug/mouse, iv administered 15 mins before OCH challenge; format: functional, organism-based
# Outline: (§2)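 Female C57BL/6 mice (9 weeks); glycolipids dissolved in 0.5% DMSO in saline. Test compound given iv via tail vein at 0.1 µg/mouse 15 min before iv OCH (0.1 µg/mouse). Sera taken 3, 6, 9 h after second injection; serum IL-4 and IFN-γ by ELISA. Mean ± SD, N = 4–5; Student's t-test versus vehicle.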
# Mus musculus [7] = test: Immunosuppressive activity iv in C57BL/6 mouse assessed as inhibition of OCH-induced IFN-gamma secretion at 0.1 ug/mouse, iv administered 15 mins before OCH challenge; format: functional, organism-based
# Outline: as §2
SMILES,Activity (Mus musculus [1]),Activity (Mus musculus [2]),Activity (Splenocyte [3]),Activity (Splenocyte [4]),other results
CCCCCCCCCCCCCCCCCCCCCCCC(=O)N[C@@H](CO[C@H]1O[C@H](CO)[C@H](O)[C@H](O)[C@H]1O)[C@H](O)[C@H](O)COCCCCCCCCCCCC,227%,78%,,,
CCCCCCCCCCCCCCCCCCCCCCCC(=O)N[C@@H](CO[C@H]1O[C@H](CO)[C@H](O)[C@H](O)[C@H]1O)[C@H](O)[C@H](O)CCC,,,105%,96%,
CCCCCCCCCCCCCCCCCCCCCCCC(=O)N[C@@H](CO[C@H]1O[C@H](CO)[C@H](O)[C@H](O)[C@H]1O)[C@H](O)[C@H](O)CCCC,,,115%,112%,
CCCCCCCCCCCCCCCCCCCCCCCCCC(=O)N[C@@H](CO[C@H]1O[C@H](CO)[C@H](O)[C@H](O)[C@H]1O)[C@H](O)[C@H](O)CCCCC,,,129%,504%,
CCCCCCCCCCCCCCCCCCCCCCCCCC(=O)N[C@@H](CO[C@H]1O[C@H](CO)[C@H](O)[C@H](O)[C@H]1O)[C@H](O)[C@H](O)CCCCCCCCCCCCCC [RGI-7000],,,128%,569%,
CCCCCCCCCCCCCCCCCCCCCCC(=O)N[C@@H](CO[C@H]1O[C@H](CO)[C@H](O)[C@H](O)[C@H]1O)[C@H](O)[C@H](O)CCCC,,,97%,148%,
CCCCCCCCCCCCCCCCCCCC(=O)N[C@@H](CO[C@H]1O[C@H](CO)[C@H](O)[C@H](O)[C@H]1O)[C@H](O)[C@H](O)CCCCC,,,6%,9%,
CCCCCCCCCCCCCCCCCCCCCC(=O)N[C@@H](CO[C@H]1O[C@H](CO)[C@H](O)[C@H](O)[C@H]1O)[C@H](O)[C@H](O)CCCCC,,,51%,46%,
CCCCCCCCCCCCCCCCCCCCCCC(=O)N[C@@H](CO[C@H]1O[C@H](CO)[C@H](O)[C@H](O)[C@H]1O)[C@H](O)[C@H](O)CCCCC,,,103%,93%,
CCCCCCCCCCCCCCCCCCCCCCCC(=O)N[C@@H](CO[C@H]1O[C@H](CO)[C@H](O)[C@H](O)[C@H]1O)[C@H](O)[C@H](O)Cc1ccc(C)cc1,76%,78%,,,
CCCCCCCCCCCCCCCCCCCCCCCC(=O)N[C@@H](CO[C@H]1O[C@H](CO)[C@H](O)[C@H](O)[C@H]1O)[C@H](O)[C@H](O)CCc1ccccc1,35%,57%,,,
CCCCCCCCCCCCCCCCCCCCCCCCCC(=O)N[C@@H](CC[C@H]1O[C@H](CO)[C@H](O)[C@H](O)[C@H]1O)[C@H](O)[C@H](O)CCCCCCCCCCCCCC,,,,,Activity (Dendritic cell): Active; Activity (Mus musculus [5]): Active
CCCCCCCCCCCCCCCCCCCCCCC(=O)N[C@@H](CO[C@H]1O[C@H](CO)[C@H](O)[C@H](O)[C@H]1O)[C@H](O)[C@H](O)CCCCCC,,,97%,113%,
CCCCCCCCCCCCCCCCCCCCCCCC(=O)N[C@@H](CO[C@H]1O[C@H](CO)[C@H](O)[C@H](O)[C@H]1O)[C@H](O)[C@H](O)Cc1ccccc1,284%,211%,,,
CCCCCCCCCCCCCCCCCCCCCCCC(=O)N[C@@H](CO[C@H]1O[C@H](CO)[C@H](O)[C@H](O)[C@H]1O)[C@H](O)[C@H](O)COc1ccccc1,80%,99%,,,
CCCCCCCCCCCCCCCCCCCCCCCCCCCC(=O)N[C@@H](CO[C@H]1O[C@H](CO)[C@H](O)[C@H](O)[C@H]1O)[C@H](O)[C@H](O)CCCCC,,,178%,761%,
CCCCCCCCCCCCCCCCCCCCCCCCC(=O)N[C@@H](CO[C@H]1O[C@H](CO)[C@H](O)[C@H](O)[C@H]1O)[C@H](O)[C@H](O)CCCCC,,,154%,103%,
CCCCCCCCCCCCCCCCCCCCCCCC(=O)N[C@@H](CO[C@H]1O[C@H](CO)[C@H](O)[C@H](O)[C@H]1O)[C@H](O)[C@H](O)COC,64%,86%,,,
CCCCCCCCCCCCCCCCCCCCCCCC(=O)N[C@@H](CO[C@H]1O[C@H](CO)[C@H](O)[C@H](O)[C@H]1O)[C@H](O)[C@H](O)COCCC,161%,103%,,,
CCCCCCCCCCCCCCCCCCCCCCCC(=O)N[C@@H](CC[C@H]1O[C@H](CO)[C@H](O)[C@H](O)[C@H]1O)[C@H](O)[C@H](O)CCCCC,0%,1%,,,inhibition (Mus musculus [6]): inactive; inhibition (Mus musculus [7]): inactive
CCCCCCCCCCCCCCCCCCCCCCCC(=O)N[C@@H](CO[C@H]1O[C@H](CO)[C@H](O)[C@H](O)[C@H]1O)[C@H](O)[C@H](O)CC1CCCC1,74%,98%,,,
CCCCCCCCCCCCCCCCCCCCCCCC(=O)N[C@@H](CO[C@H]1O[C@H](CO)[C@H](O)[C@H](O)[C@H]1O)[C@H](O)[C@H](O)CCCCC,100%,100%,100%,100%,
